Consider eight compounds from ChEMBL document CHEMBL3351592, “Marine spongian sesquiterpene phenols, dictyoceratin-C and smenospondiol, display hypoxia-selective growth inhibition against cancer cells” (2014).

Assay [1] has as its system DU-145. As to the kind of experiment: Antiproliferative activity against human DU145 cells assessed as growth inhibition under hypoxic condition after 24 hrs by MTT assay. It is filed as functional, cell-based. A digest of the protocol: (§1)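 DU145 cells in RPMI 1640 with 10% heat-inactivated FBS, seeded at 1×10^4 cells/well, settled 4 h at 37 °C in 5% CO2. Then held 12 h either normoxic or hypoxic (94% N2, 5% CO2, 1% O2). Compound added and incubated a further 24 h under the same condition. Read by MTT; inhibition expressed as % of parallel negative controls. Mean ± SD of 3 experiments in triplicate.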
Background: Formazan colour is commonly taken as a measure of viable cells.

Assay [2] has as its system DU-145. As to the kind of experiment: Antiproliferative activity against human DU145 cells assessed as growth inhibition under hypoxic condition at 1 to 30 uM after 24 hrs by MTT assay. It is filed as functional, cell-based.
Assay [3] relates to DU-145. As to the kind of experiment: Inhibition of hypoxia-induced accumulation of HIF-1alpha in human DU145 cells at 10 to 30 uM after 24 hrs by Western blotting analysis. It is filed as functional, cell-based. A digest of the protocol:
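DU145 cells at 40% confluence pre-incubated 12 h normoxic (5% CO2, 37 °C) or hypoxic (94% N2, 5% CO2, 1% O2). Then treated 24 h under the same condition. Cells rinsed in ice-cold PBS and lysed in Tris-HCl pH 7.5 buffer with EDTA, PMSF, NaF, vanadate, SDS and protease/phosphatase inhibitors. Lysates run on SDS-PAGE and blotted with anti-HIF-1α and anti-β-actin. ECL detection.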
For orientation: In western blotting, separated proteins are transferred to a membrane and probed.

Assay [4] relates to DU-145. As to the kind of experiment: Inhibition of hypoxia-induced of VEGF production in human DU145 cells at 10 to 30 uM after 24 hrs by Western blotting analysis. It is filed as functional, cell-based. An outline of the steps: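 DU145 cells at 40% confluence pre-incubated 12 h normoxic or hypoxic (1% O2), then treated 24 h. Medium incubated 12 h at 4 °C with anti-VEGF antibody, then with protein G agarose for 2 h at 4 °C. Beads washed 4 times in lysis buffer and boiled 5 min in SDS sample buffer. Run on SDS-PAGE, Western blotted, ECL detection.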

The subject of assay [5] is DU-145. As to the kind of experiment: Antiproliferative activity against human DU145 cells assessed as growth inhibition under hypoxic condition at 30 uM after 24 hrs by MTT assay. It is filed as functional, cell-based. A digest of the protocol: as §1
Assay [6] concerns DU-145. As to the kind of experiment: Antiproliferative activity against human DU145 cells assessed as growth inhibition under normoxic condition at 30 uM after 24 hrs by MTT assay. It is filed as functional, cell-based. An outline of the steps:
as §1

For assay [7], the system named is DU-145. As to the kind of experiment: Antiproliferative activity against human DU145 cells assessed as maximal growth inhibition under hypoxic condition at 10 uM after 24 hrs by MTT assay. It is filed as functional. The settings on record: DU-145, 24 h. An outline of the steps: as §1

Calls of active or inactive are those of the source. The calls are words filed in the database; no cut-off is given here.

For orientation: inhibition means the percentage by which the read-out fell short of the control. For `C=C1CCC[C@H]2[C@](C)(Cc3cc(C(=O)OC)cc(O)c3O)[C@@H](C)CC[C@]12C`, the inhibition entry in assay [1] is “Dose-dependent effect”.
For the compound `COC1=CC(=O)C(O)=C(C[C@@]2(C)CC[C@]3(C)C(C)=CCC[C@H]3[C@H]2C)C1=O`, in assay [2], the inhibition entry is “inactive”.
As for `C=C1CCC[C@H]2[C@](C)(CC3=C(O)C(=O)C=C(NCCc4ccccc4)C3=O)[C@@H](C)CC[C@@]12C`, the inhibition entry in assay [2] is “inactive”.
For `CC1=CCC[C@H]2[C@@H](C)[C@@](C)(CC3=C(O)C(=O)C=C(N)C3=O)CC[C@]12C`, the inhibition entry in assay [3], in assay [2] and in assay [4] was “inactive” throughout.
Regarding `C=C1CCC[C@H]2[C@](C)(Cc3cc(C(=O)OC)ccc3O)[C@@H](C)CC[C@]12C`, the inhibition entry in assay [3], in assay [5], in assay [6] and in assay [4] was “Active” each time. In assay [1], the inhibition entry was “Dose-dependent effect”. Also, the inhibition at 10 µM in assay [7] was 43%.
For `C=C1CCC[C@H]2[C@](C)(CC3=C(O)C(=O)C=C(NCC(C)C)C3=O)[C@@H](C)CC[C@]12C`, the inhibition result in assay [2] is “inactive”.
For the compound `C=C1CCC[C@H]2[C@](C)(CC3=C(O)C(=O)C=C(NCC(C)C)C3=O)[C@@H](C)CC[C@@]12C`, in assay [2], the inhibition entry is “inactive”.
With `C=C1CCC[C@H]2[C@](C)(CC3=C(O)C(=O)C=C(OC)C3=O)[C@@H](C)CC[C@]12C`, the inhibition entry in assay [2] was “inactive”.
